MLLE-PAM2 inh – blocks PAM2 peptide binding to the PABP1 MLLE domain. GST-MLLE / FITC-PAM2 fluorescence polarization. P11940. inhibition, % at 20 µM. AID 588489. hit rate 0.36% among 360,000; in the data active = inhibition above about 35%, passing the limit was not always enough;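 note: plate controls were DMSO wells with GST-MLLE for no effect and wells lacking GST-MLLE protein for full effect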
PABP polyA inh – PABP-poly(A) binding inhibition; P11940; PABP-poly(A) RNA binding, fluorescence polarization; inhibition, % at 35 µM; hit rate 1% among 290,000; AID 2014;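 note: calls also rest on retests at 20 µM and on dose response follow-up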
HCV NS3 hel inh – blocks Hepatitis C virus NS3 helicase unwinding. NS3 helicase DNA unwinding, Cy5 molecular beacon fluorescence. inhibition, % at 10.9 µM. hit rate 0.56% among 290,000;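 active = inhibition above the mean of all tested compounds plus 3 SD, set per campaign, cut at about 35% in these data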;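 note: 0% = DMSO wells and 100% = thioflavine S control wells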
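assay system = NS3 helicase fragment of HCV | buffer or medium = MOPS pH 6.5, MgCl2, DTT, Tween20, BSA | timing = 60 min unwinding reaction at 25 °C after ATP addition | signal = Cy5 beacon fluorescence read at start and 1 h | read-out basis = % inhibition of unwinding | control set = low DMSO, high thioflavine S at 110 µM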
eIF4H inh – inhibitors of RNA binding by human eIF4H | eIF4H fluorescence polarization binding assay | hit rate 0.94% among 290,000 | Q15056 | inhibition, % at 35 µM;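 note: calls also rest on retests at 20 µM and on dose response follow-up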
core dimer inh – HCV core protein dimerization inhibition; TR-FRET GST/Flag-core106 dimerization, 1536-well; inhibition, % at 5 µM; hit rate 0.33% among 300,000;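 active = inhibition above the mean of all tested compounds plus 3 SD, set per screening campaign, cut at about 45% in these data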
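Test system: GST/Flag-tagged HCV core106 proteins; Medium: KF-containing HEPES buffer, pH 7.45, DTT, CHAPS, BSA; Times: compound-protein-antibody incubation 4 h at 22.5 °C; Detection: TR-FRET 671 and 617 nm emission; Benchmarks: wells lacking GST-core106 and wells with excess unlabelled core106.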
FID counter – displaces DNA intercalator in HCV helicase counter-screen; DNA fluorescent intercalator displacement, fluorescence; inhibition, % at 7.9 µM; hit rate 0.17% among 290,000; AID 1845; in the data active = inhibition above about 37%;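 note: 0% = vehicle and 100% = reference compound; higher means more ethidium bromide displaced from hairpin DNA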
An asterisk follows results filed as active; ? = inconclusive; . = not tested or not shown; + = active, no number. The list is not random: actives were taken first. Their share in the collection is about 2%. Unless noted, the rule behind the calls is not given here.

SMILES	MLLE-PAM2 inh	PABP polyA inh	HCV NS3 hel inh	eIF4H inh	core dimer inh	FID counter
c1ccc(C[n+]2csc3ccccc32)cc1	43*	10	0	-12	-1	-15
COC(=O)CCC(=O)OC1(C)C(=O)C=C2C=C(C3CC3)N(Cc3ccco3)C=C2C1=O (centres undefined)	30	53*	.	88*	-5	.
CN1CCN(C(=S)NC(=O)c2ccc(S(=O)(=O)N3CCOCC3)cc2)CC1	40*	-1	8	-6	1	3
O=C(C1CCC(Cn2c(=S)[nH]c3ccccc3c2=O)CC1)N1CCN(c2ccccc2)CC1 (centres undefined)	-51	.	-14	.	53*	-7
COc1ccc(C#Cc2cccc(-c3nc(C(=O)N4CCN(C)CC4)cc4c3[C@H](CCO)N(S(=O)C(C)(C)C)C4)c2)cc1OC (some centres undefined)	-14	.	.	.	.	.
CN(C)CCn1c2ccccc2c2nc3ccc([N+](=O)[O-])cc3cc21	-2	-22	36	-7	-1	48*
O=C(Nc1nnc(C2CC2)s1)C1CC(=O)N(c2ccc3c(c2)OCCO3)C1 (centres undefined)	-14	+	5	96*	22	-22
COc1ccccc1N1CCN(C(=O)/C=C/c2c(Cl)nc3ccccn23)CC1	-4	22	-3	1	-7	-26
CC(C)c1nnc(NC(=O)C2c3ccccc3Oc3ccccc32)s1	15	0	8	-9	-4	-11
COC(=O)CCC(=O)OC1(C)C(=O)C=C2C=C(C3CC3)N(c3ccc(CO)cc3)C=C2C1=O (centres undefined)	.	.	.	.	69*	.
CC(C)N1CCCC(C)(C(=O)Nc2ccccc2)C1 (centres undefined)	10	.	.	.	.	.
COc1ccc(NC(=O)/C(C#N)=C\c2ccc(Br)o2)cc1	-9	49*	20	80*	24	0
O=C(CN(c1ccccc1)S(=O)(=O)c1ccccc1)NCCSCc1ccco1	14	22	4	81*	13	-23
Oc1ccc(NCc2ccccc2OCc2ccccc2)cc1	-8	+	10	88*	2	0
Cc1cc(C)n2nc(C(=O)OCC(=O)c3cc(C)n(C)c3C)nc2n1	8	44	2	62*	33	-4
NC(=O)c1c(NC(=O)Cc2ccccc2)sc2c1CCN(Cc1ccccc1)C2	0	5	-13	0	-6	-3
COc1ccc(Br)cc1/C=c1\sc2nc(-c3ccco3)nn2c1=O	19	87*	.	94*	57*	.
COc1ccc(CCCC(=O)N/N=C/c2ccccc2OC)cc1	5	63*	-8	+	-2	-12
Cc1cc(NS(=O)(=O)c2ccc(NC(=S)NC(=O)c3ccc(Br)cc3)cc2)no1	42*	-2	34	-9	8	-37
Cc1noc(C)c1-c1csc(N2CCC(C(N)=O)CC2)n1	40*	.	.	.	.	.
c1cncc(Nc2c3ccccc3nc3ccccc23)c1	-3	4	4	-13	-2	37*
CC(=O)Nc1cc(NC(C)=O)cc(C(=O)N2CCCC3CCCCC32)c1 (centres undefined)	-28	53*	6	79*	17	-28
CCc1nc2ccc(C(=O)N(CC)CCN(C)C)cn2c1N(CC)CCOC	4	.	.	.	.	.
Cc1cc[n+](-c2nc3ccccc3nc2[N-]S(=O)(=O)c2ccccc2)cc1	15	+	3	51*	-4	-3
CS(=O)(=O)c1ccc2nc(NC3(C(F)(F)F)N=C4SCCN4C3=O)sc2c1 (centres undefined)	42*	-4	5	-12	-1	-4
SMILES	MLLE-PAM2 inh	PABP polyA inh	HCV NS3 hel inh	eIF4H inh	core dimer inh	FID counter
CC1CCCCN1C(=O)C1COc2ccccc2O1 (centres undefined)	3	7	8	-4	2	-6
Cc1sc(NC(=O)CSC2=NCCS2)nc1-c1ccccc1	9	9	-5	1	4	-10
Oc1c(C(c2ccc(Cl)cc2)N2CCCC2)cc(Cl)c2cccnc12 (centres undefined)	29	8	26	15	-1	0
CC1(C)CC(=O)C2=C(C1)NC(=O)CC2	7	.	.	.	.	.
CC1=CC(=O)C(Sc2ccc(C)cc2)=CC1=O	35*	.	.	.	.	.
O=[N+]([O-])C(/C=C(\Cl)[N+](=O)[O-])=C1N(Cc2ccc(Cl)nc2)CCN1Cc1ccc(Cl)nc1	-82	36*	4	?	-1	5
COc1ccc(S(=O)(=O)N2CCC(C(=O)Nc3cc(Cl)ccc3N3CCOCC3)CC2)cc1OC	5	.	.	.	5	.
COC(=O)c1cc2nc(-c3ccccc3)cc(C)n2n1	-24	7	5	-6	38	-7
COc1ccc(/C(N)=N/OC(=O)c2ccc3ccccc3c2)cc1OC	-10	.	.	.	.	.
Cc1cc(C(=O)Nc2sc(C)c(C)c2C#N)no1	21	29	1	11	-2	1
O=c1c2ccccc2nc2n1CCc1ccc(Br)cc1-2	13	.	.	.	.	.
COc1ccc(NC(=S)NC(NC(=O)c2ccc(Cl)cc2Cl)C(Cl)(Cl)Cl)c([N+](=O)[O-])c1 (centres undefined)	36*	-5	3	-11	17	9
CC(=O)Nc1ccc(CN(C)c2c(C)nc3ccc(C(=O)Nc4ccc(Cl)c(Cl)c4)cn23)cc1	-6	.	.	.	.	.
CCc1cc2c(=O)nc3n(c2s1)Cc1ccccc1/C3=C(/O)c1ccccc1Cl	17	108	9	98	20	2
COc1ccc(/C=N/NC(=O)Cn2c(Cc3ccc(OC)c(OC)c3)nc3ccccc32)cc1	4	76*	12	+	10	-36
CCN(CC)CCCNC(=O)c1cc(Cl)c(NC(=O)C2=C(C)OCCS2)cc1OC	-12	55*	-9	93*	2	4
CCc1cc(=O)oc2cc(C)cc(OCC(=O)NCc3cccnc3)c12	9	7	8	79*	0	-22
O=C(CCCCCNC(=O)N1CCn2c1nc1ccccc12)NCc1ccccc1Cl	1	-2	-13	-7	2	-58
Cc1cc(SC#N)cc(C)c1NC(=O)CCl	28	2	-4	8	-14	0
O=C(NCc1nnnn1-c1ccc(F)cc1)c1ccc2c(c1)OCO2	19	.	.	.	.	.
CCN1C(=NCCc2ccccn2)N[C@@H](c2cccc(F)c2)C(C(=O)OC)=C1C	-75	.	14	.	-12	0
CSc1nsc2nc(=O)c(/C=C3\C(C)=Nc4ccc(C)cc43)c(N)n12	-20	-4	32	?	5	-5
Cc1ccc2nc(Cl)c(C3CC(c4ccco4)=NN3C(=O)CCCC(=O)O)cc2c1 (centres undefined)	-2	-6	2	17	5	-35
COc1cc(/C=N\NC(=O)Cn2nnc3ccccc32)cc(OC)c1OC	2	4	-6	5	1	-11
Cn1c(=O)[nH]c2cc(Cl)cnc21	47*	?	-3	?	-4	-2
COC(=O)COc1ccc(C2Nc3c(Cl)ccc(C(=O)O)c3C3C=CCC32)cc1 (centres undefined)	28	+	23	78	14	-16
CCOc1ccc(S(=O)(=O)Nc2cc(SCC(=O)O)c(O)c3ccccc23)cc1	34	12	17	-5	.	-16
O=C(OCc1ccccc1)N1CCC2CC1c1c2cccc1N1CCOCC1 (centres undefined)	7	.	.	.	.	.
